Experimental data reported in ChEMBL document CHEMBL4392884, “Sesquiterpene Lactones from Artemisia argyi: Absolute Configuration and Immunosuppressant Activity” (J Nat Prod, 2019).

These molecules were tested on T-cell (assay: Immunosuppressant activity in human T lymphocytes assessed as inhibition of anti-human CD3 and anti-human CD28 monoclonal antibody-induced T lymphocyte proliferation incubated for 72 hrs by FACS analysis).
Assay type: functional, cell-based
Procedure, shortened: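 Stimulated human T lymphocytes were exposed to compounds over 0.01−30 μg/mL. Proliferation was read by FACS, with forward and side scatter used to score antiproliferative activity and cytotoxicity together. Three independent experiments were run, expressed as mean ± standard deviation relative to the untreated, stimulated control.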

SMILES | IC50
C=C1C(=O)O[C@H]2[C@H]1CC[C@@](C)(O)[C@]13O[C@H]1[C@H]1O[C@@]1(C)[C@H]23 [ARTECANIN] | 2.7 µM
C=C1C(=O)O[C@H]([C@@H]2C(=O)C=C[C@]2(C)O)[C@H]1CCC(C)=O (relative stereo) [SECOTANAPARTHOLIDE B] | 1 µM
C=C1[C@@H](OC(C)=O)C[C@@H](O)[C@]2(C)CCC3=C(COC(C)=O)C(=O)O[C@@H]3[C@@H]12 | 13.8 µM
C=C1C(=O)O[C@@H]2[C@H]3C(C)=CC[C@@H](O)[C@]3(C)CC[C@@H]12 [SANTAMARIN] | 19.6 µM
COc1ccc(-c2cc(=O)c3c(O)c(OC)c(O)cc3o2)cc1OC [EUPATILIN] | 11.7 µM
C=C1C(=O)O[C@H]([C@H]2C(=O)C=C[C@@]2(C)O)[C@H]1CCC(C)=O (relative stereo) | 1.2 µM
C=C1C(=O)O[C@@H]2[C@@H]3[C@@]4(C=C[C@@]3(C)[C@@]3(C4)C(=O)O[C@@H]4[C@H]5C(C)=CC(=O)C5=C(C)C[C@H](OC(C)=O)[C@H]43)[C@](C)(O)CC[C@@H]12 | 3.2 µM
C=C1C(=O)O[C@H]2[C@H]1[C@@H](OC(C)=O)CC(C)=C1C[C@H]3O[C@@]3(C)[C@@H]12 | 1.9 µM
C=C1C(=O)O[C@H]2[C@H]1CC[C@@](C)(O)[C@@]13O[C@@H]1[C@@H]1O[C@]1(C)[C@H]23 | 3.7 µM
COc1cc(-c2cc(=O)c3c(O)c(OC)c(O)cc3o2)ccc1O [JACEOSIDINE] | 5.8 µM

The molecules below were run on T-cell (assay: Toxicity in anti-human CD3 and anti-human CD28 monoclonal antibody-stimulated human T lymphocytes assessed as induction of apoptosis at 3 times antiproliferative IC50 incubated for 48 hrs by annexin V-FITC and propidium iodide staining based FACS analysis).

SMILES | Activity
C=C1C(=O)O[C@H]2[C@H]1[C@@H](OC(C)=O)CC(C)=C1C[C@H]3O[C@@]3(C)[C@@H]12 | Non-Toxic
